# Cneo AK release: causes C. neoformans cell lysis | adenylate kinase release luminescence, 4 h; normalised: neutral wells 0, clomiphene wells 100 | lysis activity, % at 15 µM | hit rate 0.2% among 360,000 | AID 651654;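 active means mean lysis activity across replicates of at least 80%, whatever share of replicates individually reach that level; inactive means mean lysis activity below 80%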
#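 Assay system: log-phase C. neoformans yeast / Quantity: yeast cell density of 5 × 10^6 cells/mL / Medium: fresh YPD growth medium / Compound: single dose / Timing: static 4 h at 37 °C with compound, 1 h detection / Measured by: adenylate kinase release luminescence / Read-out: lysis from increased AK signal / Benchmarks: Clomiphene as positive lysis control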
# Mot1-301 SUMO: blocks SUMOylation pathway, rescuing yeast Mot1-301 growth; growth rescue, % at 18.8 µM; hit rate 1% among 320,000; AID 2716; S. cerevisiae Mot1-301 growth rescue, ATP luminescence, 38.5C; percent above DMSO median, 100 means doubled;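 active means every valid replicate shows activation above 250% relative to neutral control wells; inactive means the rest, any valid replicate at or below 250%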;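 further: OY570 slx delta 5 strain wells were the positive control but not used for scaling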
# Statin myotox sup: protects C2C12 myotubes from simvastatin toxicity. ATP luminescence, 48 h; scaled: DMSO 0, geranylgeraniol control 100. hit rate 0.78% among 330,000. rescue of ATP level, % at 7.49 µM;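 active means mean ATP rescue above about 67%, or every replicate alone reaching that limit, limit read from the data, passing the limit was not always enough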;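 further: myotubes were challenged with 10 µM simvastatin during compound exposure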
# * hit, by the source's call; x = no result shown. This is a sample that favours compounds with a hit; in the whole collection about 1.5% have one here.
SMILES,Cneo AK release,Mot1-301 SUMO,Statin myotox sup
C[C@H](CO)N1C[C@H](C)[C@H](CN(C)C(=O)Nc2cccc3ccccc23)Oc2ncc(C#CCC3CCCC3)cc2C1=O,-1,x,62
CCCCN1C(=O)C(O)=C(C(C)=O)C1c1ccc(OC)cc1OC (configuration not stated),-2,83,3
C[C@@H]1CN([C@@H](C)CO)C(=O)c2cc(NC(=O)Nc3ccc(C(F)(F)F)cc3)ccc2O[C@H]1CN(C)Cc1ccc(C(=O)Nc2ccccc2N)cc1,-2,x,49
CC(C)NC(=O)Nc1ccc2c(c1)C(=O)N([C@@H](C)CO)C[C@@H](C)[C@@H](CN(C)S(=O)(=O)c1ccccc1)OCCCC[C@@H](C)O2,0,x,x
Cc1cc2ncn(/N=C/c3ccc(-c4ccccc4)o3)c2cc1C,5,-3,146*
C[C@@H]1CN([C@@H](C)CO)S(=O)(=O)c2ccc(-c3ccccc3)cc2O[C@@H]1CN(C)C,x,x,-16
CN(C)S(=O)(=O)c1ccc(N2CCCC2)c(C(=O)Nc2ccc(N3CCOCC3)cc2)c1,1,-8,-9
O=C([C@H]1[C@H](CO)[C@H]2Cn3c(cccc3=O)[C@@H]1N2C(=O)CC1CC1)N1CCCCC1,0,x,15
CCCN1C[C@@H](C)[C@H](OC)CN(C)C(=O)c2cc(NC(=O)c3ccc4c(c3)OCO4)ccc2OC[C@H]1C,-2,x,15
CCCSC1=N/C(=C\c2ccc([N+](=O)[O-])o2)C(=O)S1,2,x,10
CC(C)(C)NC(=O)Cn1nc(C(F)(F)F)c2c1CCCC2,x,5,x
Clc1ccc2nc(SCc3nnc(-c4ccccc4)o3)[nH]c2c1,1,650*,-8
CCc1ccc(NCc2ccc(OC)c(Cn3ccnc3)c2)cc1,-3,341*,-12
CC(C)CNc1nc(S(=O)(=O)c2ccccc2)c(Cl)s1,-1,-11,0
COC(=O)C(Cc1ccc(OC(=O)c2ccc(Cl)cc2)cc1)N1Cc2ccccc2C1=O (configuration not stated),-1,-2,84*
CCCNC(=O)Nc1ccc2c(c1)OC[C@H](C)N(C(=O)C1CC1)C[C@@H](C)[C@@H](OC)CN(C)C2=O,0,x,2
CO[C@H]1O[C@H](CO)[C@@H](OC(=O)Nc2ccccc2)[C@H](OC(=O)Nc2ccc3c(c2)OCO3)[C@@H]1OC(=O)Nc1ccc2c(c1)OCO2,100*,x,x
CCN(C(C)=O)c1cccc2ccccc12,-3,-10,147*
C/C=C/c1cnc2c(c1)C(=O)N([C@@H](C)CO)C[C@H](C)[C@@H](CN(C)S(=O)(=O)c1ccc(OC)cc1)O2,1,x,-2
COc1ccc(NC(=O)O[C@H](c2ccc(OCCO)cc2)[C@@H](C)CCO)cc1,0,x,x
O=C(COc1ccc2c(c1)oc(=O)c1ccccc12)NCC1CCC(C(=O)O)CC1 (configuration not stated),-4,620*,1
C[C@@H]1CCCCO[C@H](CN(C)C(=O)Nc2cccc3ccccc23)[C@H](C)CN([C@@H](C)CO)C(=O)c2cc(NC(=O)Nc3ccc4c(c3)OCO4)ccc2O1,-1,x,122*
C[C@@H]1CN([C@@H](C)CO)C(=O)c2cc(Br)cnc2O[C@@H]1CN(C)Cc1ccc(C(=O)O)cc1,2,x,0
O=C1CSC(c2cn(-c3ccccc3)nc2-c2ccccc2)N1Cc1ccco1 (configuration not stated),-2,9,74*
NC(=O)C1CCN(C2CC(=O)N(c3cccc(F)c3)C2=O)CC1 (configuration not stated),1,-6,-2
SMILES,Cneo AK release,Mot1-301 SUMO,Statin myotox sup
C[C@H](CO)N1C[C@H](C)[C@H](CN(C)Cc2ccc(C(=O)Nc3ccccc3N)cc2)Oc2ccc(NS(=O)(=O)c3cn(C)cn3)cc2C1=O,1,x,51
Cc1ccc(NC(=O)c2scc3c2CCCC3)cc1,x,3,x
C[C@@H]1CN([C@@H](C)CO)S(=O)(=O)c2ccc(-c3ccc(F)cc3)cc2O[C@@H]1CN(C)C(=O)Nc1ccccc1F,62,x,-64
O=C(CCCCn1c(=O)c2ccccc2n(CC(=O)NC2CCCC2)c1=O)NC1CCCC1,-1,6,81*
Cc1c(NC(=O)c2ccc(N(Cc3ccccc3)S(C)(=O)=O)cc2)c(=O)n(-c2ccccc2)n1C,-3,2,1
NC(=O)C1CCN(C(=O)c2ccccc2CCc2ccccc2)CC1,1,-17,2
CC(=O)Nc1ccc2c(c1)C(=O)N(c1ccc(C)cc1)C2=O,1,-20,77*
Clc1cccc(Nc2nc(-c3ccncc3)cs2)c1,x,275*,x
Cc1noc(C)c1NC(=O)N(C)C[C@@H]1Oc2ccc(N(C)C)cc2C(=O)N([C@H](C)CO)C[C@H]1C,-3,x,-1
CO[C@H]1CC[C@H]2CCOc3c(C#N)cccc3C(=O)N(C)C[C@@H](C)C(=O)N(C)C[C@H]1O2,88*,x,-4
C[C@H]1CN([C@@H](C)CO)C(=O)c2cc(NC(=O)Nc3ccc(F)cc3)ccc2O[C@@H]1CN(C)Cc1ccccc1,-1,x,-41
CO[C@H]1CN(C)C(=O)c2ccc(NC(C)=O)cc2OC[C@@H](C)N(C(=O)c2cccnc2)C[C@@H]1C,0,x,6
CCc1noc(N)c1C(=O)Nc1ccc(F)c(Cl)c1,1,-10,0
CCCN1C[C@H](C)[C@H](OC)CN(C)C(=O)c2cc(NC(=O)c3cccc(F)c3)ccc2OC[C@@H]1C,-1,x,7
COc1ccccc1C1(CC(=O)Nc2nccs2)CCOC(C(C)C)C1 (configuration not stated),x,19,-43
